A short description of test [1]: inhibitors of TNFa-induced NFkB p65 translocation, primary screen, imaging, HUVEC, MLSMR starter and 10KST1 sets (AID 438;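 active = inhibition above 20% together with a positive visual image hit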;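 note: compound added about 3h40 before a 20 min TNFalpha stimulation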;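 for inhibition: signal is the nuclear over cytoplasmic p65 intensity ratio per well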). The following applies: HUVEC TNFa-induced p65 nuclear translocation; cell count: measured here: nuclei count (cytotoxicity indicator), at 2.08 µM; inhibition: at 2 µM, stronger effect = higher value, 0% TNFa-plus-vehicle, 100% no-TNFa wells.
A short description of test [2]: endothelial E-selectin expression blockers – imaging, HUVEC, immunofluorescence, MLSMR starter and 10KST1 sets, primary screen (AID 487;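 active = visually confirmed hit in the image check and inhibition above 20%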;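 for inhibition: signal is fraction of cell area covered by stained E-selectin grains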;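 for nuclei count: 100% = median nuclei count of all wells on the same plate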). To be noted: HUVEC TNFalpha-induced E-selectin immunofluorescence imaging, at 2 µM; inhibition: stronger effect = higher value; nuclei count: measured here: cell number, toxicity.
A short description of test [3]: Primary imaging screen for DUSP6 inhibitors that restore phospho-Erk in transfected HeLa cells, chemical complementation (AID 609).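 For inhibition: phospho-Erk level distribution per well compared with pooled transfected vehicle control wells.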 The following applies: HeLa MKP-3 transfected, phospho-Erk imaging KS statistic, at 10 µM, cells stimulated with TPA for 15 min.
For test [4], the target named is Dual specificity protein phosphatase 6 (Homo sapiens) (UniProt Q16828). The test is described as above. To be noted: HeLa MKP-3 transfected, phospho-Erk imaging KS statistic; at 10 µM; stronger effect = higher value; cells stimulated with TPA for 15 min.
Dual specificity protein phosphatase 6 (Homo sapiens), sequence (Q16828 whole entry, looked up): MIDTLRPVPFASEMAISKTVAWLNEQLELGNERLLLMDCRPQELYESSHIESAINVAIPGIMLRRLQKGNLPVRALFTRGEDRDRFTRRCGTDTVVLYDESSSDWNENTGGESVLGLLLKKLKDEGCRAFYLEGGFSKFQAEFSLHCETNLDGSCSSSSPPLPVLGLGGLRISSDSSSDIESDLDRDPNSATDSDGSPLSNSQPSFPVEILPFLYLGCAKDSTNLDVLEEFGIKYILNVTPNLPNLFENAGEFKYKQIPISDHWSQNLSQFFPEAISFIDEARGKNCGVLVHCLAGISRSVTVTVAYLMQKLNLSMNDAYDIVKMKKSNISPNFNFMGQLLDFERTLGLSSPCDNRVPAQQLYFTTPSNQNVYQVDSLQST
In test [5] the target is Voltage-gated potassium channel subunit beta-2 (Rattus norvegicus) (UniProt P62483). Nature of the test: inhibitors of rat Kvbeta2 reductase activity – biochemical, NADPH fluorescence, primary screen (AID 622;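 active = fluorescence slope higher than the sample average by over 3 SD, cut at about -0.22 in these data, passing the limit was not always enough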;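 note: slope of raw intensity against log time taken from 70 to 1610 s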). The following applies: recombinant KvBeta, 4-cyanobenzaldehyde reduction, at 10 µM, stronger effect = higher value.
Voltage-gated potassium channel subunit beta-2 (Rattus norvegicus), sequence (P62483 whole entry, looked up): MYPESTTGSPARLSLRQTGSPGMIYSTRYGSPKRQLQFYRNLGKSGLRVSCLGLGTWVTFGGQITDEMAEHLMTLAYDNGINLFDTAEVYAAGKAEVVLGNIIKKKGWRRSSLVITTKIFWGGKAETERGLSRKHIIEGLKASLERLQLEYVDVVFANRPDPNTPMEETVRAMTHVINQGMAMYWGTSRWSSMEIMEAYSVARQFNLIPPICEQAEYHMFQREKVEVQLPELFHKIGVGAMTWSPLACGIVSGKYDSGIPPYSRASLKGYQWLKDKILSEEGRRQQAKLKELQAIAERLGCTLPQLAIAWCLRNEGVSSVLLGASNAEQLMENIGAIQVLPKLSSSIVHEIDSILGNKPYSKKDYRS
Test [6] has the same target. Nature of the test: enhancers of rat Kvbeta2 NADPH turnover – biochemical, NADPH fluorescence, primary screen (AID 623;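 active = NADPH fluorescence slope more negative than the mean of all samples by about 3 SD, 99.7% confidence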;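 note: fluorescence intensity change per second fitted from 20 to 320 s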). The following applies: Recombinant KvBeta, NADPH fluorescence decrease slope, 10 min; at 10 µM; stronger effect = lower value.
Test [7] deals with Alpha-2C adrenergic receptor (Homo sapiens) (UniProt P18825). Nature of the test: compounds altering alpha2C-coupled GIRK flux – cell-based, HEK293 alpha2C/GIRK1/2, thallium flux, primary screen (AID 624;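 active = fluorescence slope after compound addition differing from the mean of all screened samples at 99.7% confidence, in either direction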;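 note: slope of fluorescence ratio to pre-addition baseline per second over 15 to 24 s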). The following applies: thallium flux BTC fluorescence, at 10 µM, actives lie on both sides.
Alpha-2C adrenergic receptor (Homo sapiens), sequence (P18825 whole entry, looked up): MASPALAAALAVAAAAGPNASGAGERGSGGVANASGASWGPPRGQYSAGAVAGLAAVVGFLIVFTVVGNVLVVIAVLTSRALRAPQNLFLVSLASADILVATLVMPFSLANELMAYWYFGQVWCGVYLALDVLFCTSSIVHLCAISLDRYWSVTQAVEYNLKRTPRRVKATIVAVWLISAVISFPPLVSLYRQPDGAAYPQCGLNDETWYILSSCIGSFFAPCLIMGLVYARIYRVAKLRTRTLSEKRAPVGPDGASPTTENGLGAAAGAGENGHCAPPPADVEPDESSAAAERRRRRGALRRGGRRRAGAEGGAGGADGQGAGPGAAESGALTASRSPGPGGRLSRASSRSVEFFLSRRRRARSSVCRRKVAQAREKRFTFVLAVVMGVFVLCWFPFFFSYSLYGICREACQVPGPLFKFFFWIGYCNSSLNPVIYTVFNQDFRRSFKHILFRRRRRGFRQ
Test [8] can be described thus: inhibitors of larval lipid processing in zebrafish, primary screen, whole organism, PED6 fluorescence, gall bladder and intestine (AID 686;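 active = a full or partial loss of lipid-probe fluorescence in the fish gall bladder, intestine or both, judged by eye; inactive = no fluorescence loss, or compound toxic to the fish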;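 note: larvae 5 to 7 days old with five fish per well; signal comes from phospholipase A2 cleavage of quenched PED6 carried via bile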). To be noted: Zebrafish larvae PED6 lipid processing, fluorescence scoring; screened at 20 µM (by protocol). An outline of the steps: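 Incubation: overnight exposure of larvae to compound plus PED6 / Test system: live zebrafish larvae aged 5-7 days, whole organism / Amount: 5 larvae per well / Read-out basis: visual per-well fluorescence inhibition score / Signal: visual fluorescence microscopy scoring of gall bladder, gut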

The nature of test [9]: loss of swimming-algae plug formation – whole organism, Chlamydomonas reinhardtii, WT vs cilia-less mutant, absorbance, 96-well, primary screen (AID 463189;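 active = inhibition at or above 50% relative to wild type and mutant plate controls; inactive = inhibition below 50%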;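 note: 0% = wild type cc124 cells in DMSO and 100% = ciliumless bld1 mutant cells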). To be noted: Chlamydomonas reinhardtii gravitaxis, OD600 absorbance, 2 days; at 10 µM; stronger effect = higher value.
The mark [10] stands for this setting: measured here: cell density z-score.
[11] abbreviates: measured here: nuclear c-Myc green intensity z-score.
The mark [12] stands for this setting: measured here: nuclear pErk red intensity z-score, stronger effect = higher value.

Active and inactive are the calls of the source.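 Rule for the calls, unless noted: active = compounds giving at least 50% inhibition in the cell-based MKP-3 phosphatase rescue imaging test; inactive = the rest.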

As usually defined, the inhibition is the relative decrease from the control value, in per cent. For the compound `CCCCOc1ccccc1/C=c1/sc2nc(-c3oc4ccccc4c3C)nn2c1=O`, the cell count in [1] was 431. For the same compound, the inhibition in [1] is 0.7% (inactive); in [2] it was -36.7% (inactive); in [4], 2.46% (inactive); in test [9], -7.58% (inactive). The nuclei count in [2] turned out to be 128%. Besides, the z-score in test [3] (setting [10]) was 0.907; in test [3] (setting [11]) it was 2.04; in test [3] (setting [12]), -0.0877. For the same compound, in [5], the fluorescence slope is -0.325 (inactive). In addition, the NADPH fluorescence slope in test [6] is -1e-05 (inactive). In addition, in test [7], the slope was 0.00462 (inactive). Besides, in [8], the outcome was inactive.

Take `Nc1ccc2ncccc2c1N`: the cell count in test [1] worked out at 537. Besides, the inhibition in [1] is -10% (inactive); in test [2], -47.1% (inactive); in test [4], -9.66% (inactive); in [9], -1.57% (inactive). For the same compound, in [2], the nuclei count worked out at 103%. In addition, the z-score in [3] (setting [10]) worked out at 0.673; in test [3] (setting [11]), 1.61; in test [3] (setting [12]), 0.017. Also, the fluorescence slope in test [5] is -0.517 (inactive). Further, the NADPH fluorescence slope in test [6] was -2.1e-05 (inactive). Also, in test [7], the slope is 0.0034 (inactive). The outcome in [8] was inactive.

On to `COc1cc(C)nc(Oc2ccc(=O)n(C)n2)n1`, for which the cell count in test [1] was determined as 616. Also, the inhibition in [1] is -10.3% (inactive); in test [2] it was 13.1% (inactive); in test [4], -8.95% (inactive); in test [9], 3.29% (inactive). This compound registered a nuclei count in test [2] of 188%. The z-score is 0.099 in test [3] (setting [10]), -0.292 in [3] (setting [11]) and 0.697 in [3] (setting [12]). For the same compound, the fluorescence slope in test [5] was -0.38 (inactive). The NADPH fluorescence slope in test [6] was -2.2e-05 (inactive). Besides, the slope in test [7] was 0.00541 (inactive). In addition, the call in [8] was inactive.

Turning to `COc1cccc(-c2nc(NCC3CCCO3)c3ccccc3n2)c1O` (centres undefined), in [1], the cell count was 553. Also, the inhibition in test [1] was -3.3% (inactive); in test [2] it was -74.2% (inactive); in test [4], 1.6e-07% (inactive); in test [9], 55.5% (active). The same compound showed a nuclei count in test [2] of 131%. Also, the z-score is -1.22 in test [3] (setting [10]), 0.707 in [3] (setting [11]) and 0.124 in [3] (setting [12]). Moreover, in test [5], the fluorescence slope is -0.34 (inactive). Further, the NADPH fluorescence slope in [6] was -2.8e-05 (inactive). Besides, in test [7], the slope is 0.00373 (inactive). The call in test [8] was inactive.

As for `COc1cc(C(=O)OCCN2CCCCC2)ccc1O`, the cell count in test [1] amounted to 675. The inhibition in test [1] is -2.2% (inactive); in [2], 38.8% (inactive); in test [4], -3.98% (inactive); in [9] it was 17.1% (inactive). The compound further returned a nuclei count in [2] of 199%. For the same compound, the values for the z-score in [3] (setting [10]), in test [3] (setting [11]) and in test [3] (setting [12]) were -0.395, -0.645 and 0.828, respectively. The fluorescence slope in [5] was -0.493 (inactive). In test [6], the NADPH fluorescence slope is -0.000169 (inactive). Further, the slope in test [7] is 0.00513 (inactive). In addition, the result in test [8] was inactive.

Turning to `Cc1c(C(Nc2ccccn2)c2ccccc2)c(=O)n(-c2ccccc2)n1C` (centres undefined), the cell count in test [1] came to 522. Further, the inhibition was -5.3% (inactive) in test [1], -96.1% (inactive) in [2], -9.7% (inactive) in [4] and 23.1% (inactive) in test [9]. This compound also registered a nuclei count in test [2] of 136%. Further, the z-score in [3] (setting [10]) was -0.885; in test [3] (setting [11]), 0.0466; in test [3] (setting [12]), 1.12. The fluorescence slope in [5] is -0.508 (inactive). For the same compound, the NADPH fluorescence slope in [6] was -9.6e-05 (inactive). Further, the slope in test [7] was 0.00524 (inactive). Also, the compound was classed as inactive in test [8].

Turning to `COc1ccc(NC(=O)Nc2cccc(C(=O)N3CCOCC3)c2)cc1OC`, the cell count in test [1] amounted to 543. Further, the inhibition is 0% (inactive) in [1], -176% (inactive) in [2], 12.3% (inactive) in test [4] and 12.3% (inactive) in test [9]. Besides, the nuclei count in test [2] was 131%. The results for the z-score in [3] (setting [10]), in [3] (setting [11]) and in [3] (setting [12]) were 0.702, -0.546 and -0.00586, respectively. Also, the fluorescence slope in test [5] is -0.527 (inactive). The NADPH fluorescence slope in test [6] is -7.4e-05 (inactive). Also, the slope in test [7] is 0.00529 (inactive). Also, in [8], the compound was classed as inactive.

Turning to `COc1ccc(C(=O)/C=C/Nc2cccc(C)n2)cc1OC`, the cell count in test [1] was 553. Besides, the inhibition in [1] is -2.4% (inactive); in test [2] it was -95.1% (inactive); in test [4], -1.12% (inactive); in test [9], -7.36% (inactive). The nuclei count in [2] came out at 164%. In addition, the z-score in [3] (setting [10]) is -1.16; in [3] (setting [11]) it was 0.461; in [3] (setting [12]), 0.22. For the same compound, the fluorescence slope in test [5] was -0.33 (inactive). Moreover, in test [6], the NADPH fluorescence slope was -2.1e-05 (inactive). The slope in test [7] was 0.00813 (inactive). In test [8], the compound was classed as inactive.

Take `CN1C(=O)c2ccc(N(C)C)cc2C1=O`: the cell count in test [1] was found to be 681. The inhibition in test [1] is -8.8% (inactive); in test [2] it was 17.3% (inactive); in [4], 3.66% (inactive); in test [9] it was 21.8% (inactive). This compound also displayed a nuclei count in test [2] of 175%. Besides, the figures for the z-score in [3] (setting [10]), in test [3] (setting [11]) and in [3] (setting [12]) were 0.273, -0.466 and -0.534, respectively. For the same compound, in [5], the fluorescence slope is -0.479 (inactive). The NADPH fluorescence slope in [6] was -6.8e-05 (inactive). Also, the slope in [7] is 0.00498 (inactive). Further, in test [8], the outcome was inactive.

`COc1ccc(C2C(C#N)=C(N)Oc3n[nH]c(C)c32)cc1CSc1ccccn1` (centres undefined): the cell count in test [1] came out at 648. Besides, the inhibition in test [1] is -1.9% (inactive); in [2] it was 9.1% (inactive); in test [4], -5.62% (inactive); in test [9], -9.39% (inactive). Moreover, in test [2], the nuclei count turned out to be 168%. For the same compound, the values for the z-score in [3] (setting [10]), in test [3] (setting [11]) and in test [3] (setting [12]) were -0.678, 1.17 and -0.733, respectively. The fluorescence slope in [5] is -0.412 (inactive). Moreover, in [6], the NADPH fluorescence slope is -3.1e-05 (inactive). Besides, the slope in test [7] is 0.00563 (inactive). Also, the compound was called inactive in test [8].

For `Cc1cc(C)nc(NC2=NCC(=O)N2c2ccccc2)n1`, the cell count in [1] worked out at 599. The inhibition in test [1] was -3.5% (inactive); in test [2], -130% (inactive); in test [4], 3.97% (inactive); in test [9] it was -0.727% (inactive). Also, the nuclei count in test [2] was found to be 136%. The z-score in [3] (setting [10]) was 1.19; in test [3] (setting [11]), -0.204; in [3] (setting [12]) it was -1.47. In test [5], the fluorescence slope is -0.493 (inactive). In addition, the NADPH fluorescence slope in test [6] is -3.7e-05 (inactive). Moreover, the slope in [7] was 0.00515 (inactive). In addition, in test [8], the compound was called inactive.

For `COc1cccc(-c2nnc3sc(-c4ccc(Cl)cc4)nn23)c1`, the cell count in test [1] was 588. The inhibition in [1] is 3.2% (inactive); in [2], 19.9% (inactive); in [4], -4.27% (inactive); in [9], 5.02% (inactive). The same compound gave a nuclei count in test [2] of 102%. The figures for the z-score in test [3] (setting [10]), in test [3] (setting [11]) and in test [3] (setting [12]) were 0.426, -0.269 and 0.00297, respectively. Further, in test [5], the fluorescence slope was -0.385 (inactive). Also, the NADPH fluorescence slope in test [6] was -1.5e-05 (inactive). Also, the slope in [7] is 0.00661 (inactive). In test [8], the compound was classed as inactive.

As for `Cc1c(/C(O)=C2\C(=O)C(=O)N(CCN(C)C)C2c2cccnc2)cnn1-c1ccccc1` (centres undefined), the cell count in test [1] came to 512. Besides, the inhibition in test [1] is -1.7% (inactive); in [2] it was -140% (inactive); in test [4] it was -8.76% (inactive); in test [9], -1.73% (inactive). The compound also gave a nuclei count in test [2] of 139%. Moreover, the z-score in test [3] (setting [10]) is 1.11; in [3] (setting [11]), -1.54; in [3] (setting [12]) it was 0.165. The fluorescence slope in [5] is -0.564 (inactive). In addition, in [6], the NADPH fluorescence slope was -7.1e-05 (inactive). The slope in test [7] was 0.00465 (inactive). In addition, the compound was classed as inactive in test [8].

The values above are taken from PubChem BioAssay.
